# Results as given in ChEMBL document CHEMBL1147378, “Further lupane lactones from Kokoona ochracea” (1993).
# Tests used:
# [1] = Cytotoxicity against human BC1 cells after 72 hrs; type: functional; conditions: BC1, 72 h, read-out: ED50 (the source's name)
# Outline: (§1)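 Cells in media with penicillin, streptomycin, fungizone and NaHCO3, pH 7.1–7.2. Compounds dissolved in DMSO (0.5% v/v final) and tested in triplicate at four concentrations (0.16–20 μg/ml). Incubation 72 h at 37° under 5% CO2. Cells fixed in cold 50% TCA and stained with sulforhodamine B. Bound dye solubilized in 10 mM Tris base, OD read at 515 nm. ED50 taken from averaged % of DMSO-only controls.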
# [2] = test system: HT-1080; assay: Cytotoxicity against human HT1080 cells after 48 hrs; type: functional; conditions: HT-1080, 48 h, read-out: ED50 (the source's name)
# Outline: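 HT-1080 cells exposed in triplicate to four concentrations (0.16–20 μg/ml) of compound from DMSO stock (0.5% v/v final). Incubation 48 h at 37° under 5% CO2. Read-out by cold 50% TCA fixation, sulforhodamine B staining and Tris-solubilized OD at 515 nm. ED50 derived from averaged % of DMSO-only controls.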
# [3] = test system: Lu1; assay: Cytotoxicity against human Lu1 cells after 72 hrs; type: functional; conditions: Lu1, 72 h, read-out: ED50 (the source's name); outline: as §1
# [4] = test system: SK-MEL-2; assay: Cytotoxicity against human SK-MEL-2 cells after 72 hrs; type: functional; conditions: SK-MEL-2, 72 h, read-out: ED50 (the source's name)
# Outline: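 MEL-2 cells kept in a closed container. Treated in triplicate at four concentrations (0.16–20 μg/ml), DMSO 0.5% v/v final. Incubation 72 h at 37° without CO2. Cells fixed with cold 50% TCA, stained with sulforhodamine B, dye solubilized in 10 mM Tris, OD 515 nm. ED50 derived from averaged % of DMSO-only controls.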
# [5] = test system: Col2; assay: Cytotoxicity against human Col2 cells after 72 hrs; type: functional; conditions: Col2, 72 h, read-out: ED50 (the source's name); outline: as §1
# [6] = test system: KB; assay: Cytotoxicity against human KB cells after 72 hrs; type: functional; conditions: read-out: ED50 (the source's name); outline: as §1
# [7] = Cytotoxicity against human multidrug-resistant KBV1 cells in presence of vinblastine after 72 hrs; type: functional; conditions: KB-V1, 72 h, read-out: ED50 (the source's name)
# [8] = Cytotoxicity against human multidrug-resistant KBV1 cells in absence of vinblastine after 72 hrs; type: functional; conditions: KB-V1, 72 h, read-out: ED50 (the source's name); outline: as §1
# [9] = test system: P388; assay: Cytotoxicity against mouse P388 cells after 48 hrs; type: functional; conditions: P388, 48 h, read-out: ED50 (the source's name)
# Outline: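 Murine P-388 cells grown in medium without fungizone. Treated in triplicate at four concentrations (0.16–20 μg/ml), DMSO 0.5% v/v final. Incubation 48 h at 37° under 5% CO2. Fixed with 20% TCA, stained with sulforhodamine B, Tris-solubilized OD read at 515 nm. ED50 derived from averaged % of DMSO-only controls.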
# [10] = test system: A-431; assay: Cytotoxicity against human A431 cells after 72 hrs; type: functional; conditions: A-431, 72 h, read-out: ED50 (the source's name); outline: as §1
# [11] = test system: LNCaP; assay: Cytotoxicity against human LNCAP cells after 72 hrs; type: functional; conditions: read-out: ED50 (the source's name); outline: as §1
# [12] = test system: ZR-75-1; assay: Cytotoxicity against human ZR-75-1 cells after 72 hrs; type: functional; conditions: ZR-75-1, 72 h, read-out: ED50 (the source's name); outline: as §1
# [13] = Cytotoxicity against human U373 cells after 96 hrs; type: functional, U-373MG ATCC; conditions: U373 MG, read-out: ED50 (the source's name)
# Outline: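 U373 cells grown in medium without fungizone. Treated in triplicate with four concentrations (0.16–20 μg/ml), DMSO 0.5% v/v final. Incubation 96 h at 37° under 5% CO2. Sulforhodamine B protein stain after cold 50% TCA fixation, OD 515 nm. ED50 derived from averaged % of DMSO-only controls.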
compound,measurement,setting,value
CC(=O)OC[C@]1(OC(C)=O)C(=O)O[C@@H]2C[C@]3(C)CC[C@]4(C)[C@@H](CC[C@@H]5[C@@]6(C)CCC(=O)C(C)(C)[C@@H]6CC[C@]54C)[C@@H]3[C@@H]21,EC50,[1],> 20 µg/mL
same,EC50,[2],> 20 µg/mL
same,EC50,[3],> 20 µg/mL
same,EC50,[4],6.2 µg/mL
same,EC50,[5],> 20 µg/mL
same,EC50,[6],16.8 µg/mL
same,EC50,[7],6.7 µg/mL
same,EC50,[8],18.3 µg/mL
same,EC50,[9],4.8 µg/mL
same,EC50,[10],> 20 µg/mL
same,EC50,[11],> 20 µg/mL
same,EC50,[12],11.5 µg/mL
same,EC50,[13],> 20 µg/mL
CC(=O)OC[C@]1(O)C(=O)O[C@@H]2C[C@]3(C)CC[C@]4(C)[C@@H](CC[C@@H]5[C@@]6(C)CCC(=O)C(C)(C)[C@@H]6CC[C@]54C)[C@@H]3[C@@H]21,EC50,[1],> 20 µg/mL
same,EC50,[2],> 20 µg/mL
same,EC50,[3],> 20 µg/mL
same,EC50,[4],20 µg/mL
same,EC50,[5],> 20 µg/mL
same,EC50,[6],16.7 µg/mL
same,EC50,[7],11.7 µg/mL
same,EC50,[8],14.6 µg/mL
same,EC50,[9],4.6 µg/mL
same,EC50,[10],> 20 µg/mL
same,EC50,[11],> 20 µg/mL
same,EC50,[12],> 20 µg/mL
same,EC50,[13],> 20 µg/mL
CC1(C)C(=O)CC[C@]2(C)[C@H]3CC[C@H]4[C@@H]5[C@H]6[C@@H](C[C@]5(C)CC[C@@]4(C)[C@]3(C)CC[C@@H]12)OC(=O)[C@@]6(O)CO [OCHRACEOLIDE D],EC50,[1],> 20 µg/mL
same,EC50,[2],14.7 µg/mL
same,EC50,[3],> 20 µg/mL
same,EC50,[4],> 20 µg/mL
same,EC50,[5],> 20 µg/mL
same,EC50,[6],> 20 µg/mL
same,EC50,[7],> 20 µg/mL
same,EC50,[8],> 20 µg/mL
same,EC50,[9],> 5 µg/mL
same,EC50,[10],9.5 µg/mL
same,EC50,[11],15.5 µg/mL
same,EC50,[12],> 20 µg/mL
same,EC50,[13],3.9 µg/mL
C=C1C(=O)O[C@@H]2C[C@]3(CO)CC[C@]4(C)[C@@H](CC[C@@H]5[C@@]6(C)CCC(=O)C(C)(C)[C@@H]6CC[C@]54C)[C@@H]3[C@H]12 [OCHRACEOLIDE E],EC50,[1],> 20 µg/mL
same,EC50,[2],12.2 µg/mL
same,EC50,[3],> 20 µg/mL
same,EC50,[4],11.9 µg/mL
same,EC50,[5],> 20 µg/mL
same,EC50,[6],> 20 µg/mL
same,EC50,[7],> 20 µg/mL
same,EC50,[8],> 20 µg/mL
same,EC50,[9],> 5 µg/mL
same,EC50,[10],> 20 µg/mL
same,EC50,[11],> 20 µg/mL
same,EC50,[12],18.8 µg/mL
same,EC50,[13],8.6 µg/mL
